ChEMBL document CHEMBL1149791, “Evaluation of myorelaxant activity of 7-substituted hexahydroquinoline derivatives in isolated rabbit gastric fundus” (2008)
The source made the active and inactive calls. No cut-off for these calls is given here.

Key:
Stomach [1] = assay: Inhibition of neostigmine-induced neurogenic contractions in New Zealand white rabbit gastric fundus smooth muscle; format: functional, tissue-based; settings: Oryctolagus cuniculus
How it was run: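 Longitudinal gastric fundus strips (about 15–20 mm × 2 mm) from New Zealand white rabbits (2.5–3 kg), taken after i.v. pentobarbital. Strips were held in Krebs–Henseleit organ baths at 1 g basal tension and equilibrated 60 min. Contractions were evoked by electrical field stimulation through platinum electrodes (1 ms pulses, 60 V, 8 Hz) with neostigmine 10^-6 M. Compounds were dissolved in DMSO.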

Stomach [2] = assay: Inhibition of electrical field stimulation-induced neurogenic contractions in New Zealand white rabbit gastric fundus smooth muscle; format: functional
Stomach [3] = assay: Myorelaxant activity against noradrenaline-induced contractions in New Zealand white rabbit gastric fundus smooth muscle; format: functional, Oryctolagus cuniculus
How it was run: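 Longitudinal fundus strips (15-20 mm x 2 mm) were equilibrated 60 min at 1 g basal tension in Krebs-Henseleit solution, with the solution changed every 15 min. L-NAME 10^-4 M and indomethacin 10^-5 M were added 20 min before precontraction. Strips were precontracted with noradrenaline 10^-5 M. Compounds in DMSO were added cumulatively, each step after a plateau. pD2 and Em (at 3 x 10^-4 M) are mean ± S.E., n = 6.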

Stomach [4] = assay: Reversal of inhibition of electrical field stimulation-induced neurogenic contractions in New Zealand white rabbit gastric fundus smooth muscle in presence of glibenclamide; format: functional, Oryctolagus cuniculus
Stomach [5] = assay: Myorelaxant activity against noradrenaline-induced contractions in New Zealand white rabbit gastric fundus smooth muscle in presence of glibenclamide; format: functional, tissue-based; settings: Oryctolagus cuniculus

Structure (SMILES): CN1[C@@H]2CC[C@H]1CC(OC(=O)[C@H](CO)c1ccccc1)C2 (some centres undefined)
- Activity (Stomach [1]): Active
- Activity (Stomach [2]; Oryctolagus cuniculus): Active

Structure (SMILES): NC1=N[C@H](O)[C@H]2[C@H]3O[C@]4(O)O[C@@H]([C@@H](O)[C@@]2(N1)[C@@H]4O)[C@]3(O)CO
- Activity (Stomach [2]; Oryctolagus cuniculus): Active

Structure (SMILES): CC(N/C(=N\C#N)Nc1ccncc1)C(C)(C)C (centres undefined) [PINACIDIL ANHYDROUS]
- pD2 (Stomach [3]): 5.03
- Emax (Stomach [3]; Oryctolagus cuniculus, Stomach): 71.2%
- pD2 (Stomach [2]): 7.49
- Emax (Stomach [2]; Oryctolagus cuniculus, Stomach): 76.3%
- inhibition (INH) (Stomach [4]): 32.18%
- Activity (Stomach [5]): Active
